pEC50, pIC50: −log10 of the molar value. Activity calls are given as the source filed them. The rule behind the calls is not given here.
Key:
Mus musculus [1] = assay: Upregulation of long chain acyl CoA dehydrogenase gene expression in C57BL/6J mouse muscles at 15 to 150 mg/kg, po; assay type: functional, organism-based; conditions: Muscle tissue
L6 [2] = assay: Induction of AMPK phosphorylation in rat L6 cells by Western blotting analysis; assay type: cell-based
[3] = target: T1, Inhibitor of nuclear factor kappa-B kinase subunit beta (Homo sapiens) (UniProt O14920); assay: Activity at IKKbeta (unknown origin)
T1 sequence (whole entry): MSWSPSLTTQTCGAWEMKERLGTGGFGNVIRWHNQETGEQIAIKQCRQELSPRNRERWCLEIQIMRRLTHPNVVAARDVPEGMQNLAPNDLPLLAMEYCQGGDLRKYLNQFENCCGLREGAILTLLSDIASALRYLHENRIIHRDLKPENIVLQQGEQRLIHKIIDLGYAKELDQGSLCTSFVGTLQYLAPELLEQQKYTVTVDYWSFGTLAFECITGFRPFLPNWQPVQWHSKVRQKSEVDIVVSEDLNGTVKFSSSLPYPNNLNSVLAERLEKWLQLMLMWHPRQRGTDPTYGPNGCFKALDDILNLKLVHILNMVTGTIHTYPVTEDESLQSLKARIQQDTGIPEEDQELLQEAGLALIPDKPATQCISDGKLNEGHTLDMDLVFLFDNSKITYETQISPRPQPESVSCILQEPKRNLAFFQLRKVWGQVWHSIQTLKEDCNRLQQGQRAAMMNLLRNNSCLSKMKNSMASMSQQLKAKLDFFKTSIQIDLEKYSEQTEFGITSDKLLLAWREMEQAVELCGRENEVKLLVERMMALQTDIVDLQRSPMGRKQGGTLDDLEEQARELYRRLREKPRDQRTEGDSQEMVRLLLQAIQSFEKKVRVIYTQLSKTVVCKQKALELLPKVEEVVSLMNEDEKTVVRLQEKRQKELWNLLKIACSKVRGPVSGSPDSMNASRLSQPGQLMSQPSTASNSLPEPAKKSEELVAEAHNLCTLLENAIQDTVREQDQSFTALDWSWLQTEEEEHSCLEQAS

Mus musculus [4] = assay: Upregulation of FABP3 gene expression in C57BL/6J mouse muscles at 15 to 150 mg/kg, po; assay type: functional, organism-based; conditions: Muscle tissue
[5] = Oral bioavailability in Wistar rat at 10 mg/kg by LC-MS/MS analysis; assay type: ADME, organism-based; conditions: in vivo
L6 [6] = assay: Activation of AMPK alpha1 D159A/alpha2 K45R mutant in rat L6 cells assessed as stimulation of glucose uptake after 15 mins; assay type: cell-based
Mus musculus [7] = assay: Antidiabetic activity in diet-induced obese C57BL/6J mouse assessed as reduction in plasma triglyceride at 15 mg/kg, po qd for 4 weeks (reference value: 0.62 +/- 0.02 mM); assay type: functional
Mus musculus [8] = assay: Antidiabetic activity in diet-induced obese C57BL/6J mouse assessed as decrease in AUC at 50 to 150 mg/kg, po qd for 4 weeks by glucose tolerance test relative to control; assay type: functional; parameters: scale not given: the % may be the effect or the level left; conditions: dose mg/kg 50-150
[9] = AUC (0 to infinity) in Wistar rat at 10 mg/kg, po by LC-MS/MS analysis; assay type: ADME, organism-based; parameters: time infinity, dose 10 mg/kg, route oral; conditions: plasma
Mus musculus [10] = assay: Antidiabetic activity in diet-induced obese C57BL/6J mouse assessed as increase in insulin tolerance at 15 to 150 mg/kg, po qd for 4 weeks by insulin tolerance test relative to control; assay type: functional, organism-based
L6 [11] = assay: Activation of AMPK in rat L6 cells assessed as stimulation of glucose uptake after 15 mins; assay type: cell-based
Mus musculus [12] = assay: Upregulation of CPT1 gene expression in C57BL/6J mouse muscles at 15 to 150 mg/kg, po; assay type: functional, organism-based; conditions: Muscle tissue
[13] = target: Glycogen synthase kinase-3 beta (Homo sapiens) (UniProt P49841); assay: Activity at GSK3beta (unknown origin)
Cytochrome P450 2C19 = Cytochrome P450 2C19 (Homo sapiens, UniProt P33261); assay: Inhibition of CYP2C19 (unknown origin); assay type: ADME
Mus musculus [14] = assay: Upregulation of UCP2 gene expression in C57BL/6J mouse muscles at 15 to 150 mg/kg, po; assay type: functional, organism-based; conditions: Muscle tissue
[15] = Terminal half life in Wistar rat at 2 mg/kg, iv by LC-MS/MS analysis; assay type: ADME, organism-based; parameters: dose 2 mg/kg, route intravenous; conditions: in vivo, read-out: beta t1/2 (converted)
AMPK alpha2/beta1/gamma1 = AMPK alpha2/beta1/gamma1 (Homo sapiens, UniProt P54619+P54646+Q9Y478); assay: Activation of recombinant AMPK alpha2beta1gamma1 (unknown origin) after 2 hrs by scintillation proximity assay; assay type: protein-complex assay
In short: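 Activation of bacterially expressed AMPK α2β1γ1 was measured by scintillation proximity assay. Efficacy is expressed relative to AMP.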

[16] = target: Maternal embryonic leucine zipper kinase (Homo sapiens) (UniProt Q14680); assay: Activity at MELK (unknown origin)
[17] = AUC (0 to infinity) in Wistar rat at 2 mg/kg, iv by LC-MS/MS analysis; assay type: ADME, organism-based; parameters: time infinity, dose 2 mg/kg, route intravenous; conditions: plasma
L6 [18] = assay: Induction of AMPK-mediated ACC phosphorylation in rat L6 cells by Western blotting analysis; assay type: cell-based
[19] = target: Voltage-gated inwardly rectifying potassium channel KCNH2 (Homo sapiens, UniProt Q12809); assay: Inhibition of human ERG
Mus musculus [20] = assay: Upregulation of CPT2 gene expression in C57BL/6J mouse muscles at 15 to 150 mg/kg, po; assay type: functional, organism-based; conditions: Muscle tissue
Mus musculus [21] = assay: Upregulation of PGC1alpha gene expression in C57BL/6J mouse muscles at 15 to 150 mg/kg, po; assay type: functional, organism-based; conditions: Muscle tissue
Cytochrome P450 2D6 = Cytochrome P450 2D6 (Homo sapiens, UniProt P10635); assay: Inhibition of CYP2D6 (unknown origin); assay type: ADME
Mus musculus [22] = assay: Antidiabetic activity in diet-induced obese C57BL/6J mouse assessed as reduction in plasma triglyceride at 50 mg/kg, po qd for 4 weeks (reference value: 0.62 +/- 0.02 mM); assay type: functional
[23] = Half life in Wistar rat at 10 mg/kg, po by LC-MS/MS analysis; assay type: ADME, organism-based; parameters: dose 10 mg/kg, route oral; conditions: in vivo
[24] = target: Serine/threonine-protein kinase MARK2 (Homo sapiens) (UniProt Q7KZI7); assay: Activity at MARK2 (unknown origin)
Mus musculus [25] = assay: Upregulation of medium chain acyl CoA dehydrogenase gene expression in C57BL/6J mouse muscles at 15 to 150 mg/kg, po; assay type: functional, organism-based; conditions: Muscle tissue
Mus musculus [26] = assay: Antidiabetic activity in diet-induced obese C57BL/6J mouse assessed as reduction in plasma triglyceride at 150 mg/kg, po qd for 4 weeks (reference value: 0.62 +/- 0.02 mM); assay type: functional
[27] = Drug metabolism in mouse liver microsomes; assay type: ADME, Microsome
Cytochrome P450 2C9 = Cytochrome P450 2C9 (Homo sapiens, UniProt P11712); assay: Inhibition of CYP2C9 (unknown origin); assay type: ADME
[28] = AUC (0 to 24 hrs) in Wistar rat at 10 mg/kg, po by LC-MS/MS analysis; assay type: ADME, organism-based; parameters: time < 24 hr, dose 10 mg/kg, route oral; conditions: plasma

Cytochrome P450 2D6, sequence (P10635 whole entry): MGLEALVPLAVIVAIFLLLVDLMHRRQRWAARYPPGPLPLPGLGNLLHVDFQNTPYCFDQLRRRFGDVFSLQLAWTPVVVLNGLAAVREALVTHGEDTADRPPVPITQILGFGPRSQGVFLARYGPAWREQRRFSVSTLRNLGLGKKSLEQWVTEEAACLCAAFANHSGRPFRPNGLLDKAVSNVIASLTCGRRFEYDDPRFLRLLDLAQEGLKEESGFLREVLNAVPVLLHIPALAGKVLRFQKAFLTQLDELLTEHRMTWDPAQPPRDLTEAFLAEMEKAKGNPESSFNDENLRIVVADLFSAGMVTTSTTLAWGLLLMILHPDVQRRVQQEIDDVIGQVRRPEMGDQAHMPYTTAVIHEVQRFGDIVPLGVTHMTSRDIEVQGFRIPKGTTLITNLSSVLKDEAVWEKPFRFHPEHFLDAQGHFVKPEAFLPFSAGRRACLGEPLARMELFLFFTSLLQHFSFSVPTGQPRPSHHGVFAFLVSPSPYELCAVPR
Glycogen synthase kinase-3 beta (Homo sapiens), sequence (P49841 whole entry, looked up): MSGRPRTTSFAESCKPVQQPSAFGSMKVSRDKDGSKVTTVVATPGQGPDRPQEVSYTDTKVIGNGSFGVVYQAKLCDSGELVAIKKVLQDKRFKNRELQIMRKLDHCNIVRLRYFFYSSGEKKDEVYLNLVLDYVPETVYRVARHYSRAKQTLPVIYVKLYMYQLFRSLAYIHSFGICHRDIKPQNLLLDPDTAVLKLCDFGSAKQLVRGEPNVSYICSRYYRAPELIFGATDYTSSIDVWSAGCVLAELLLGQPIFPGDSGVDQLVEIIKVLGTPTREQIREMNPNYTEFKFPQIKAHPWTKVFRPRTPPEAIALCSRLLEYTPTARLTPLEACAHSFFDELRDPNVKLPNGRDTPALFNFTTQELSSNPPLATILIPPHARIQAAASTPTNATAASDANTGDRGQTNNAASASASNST
Serine/threonine-protein kinase MARK2 (Homo sapiens), sequence (Q7KZI7 whole entry): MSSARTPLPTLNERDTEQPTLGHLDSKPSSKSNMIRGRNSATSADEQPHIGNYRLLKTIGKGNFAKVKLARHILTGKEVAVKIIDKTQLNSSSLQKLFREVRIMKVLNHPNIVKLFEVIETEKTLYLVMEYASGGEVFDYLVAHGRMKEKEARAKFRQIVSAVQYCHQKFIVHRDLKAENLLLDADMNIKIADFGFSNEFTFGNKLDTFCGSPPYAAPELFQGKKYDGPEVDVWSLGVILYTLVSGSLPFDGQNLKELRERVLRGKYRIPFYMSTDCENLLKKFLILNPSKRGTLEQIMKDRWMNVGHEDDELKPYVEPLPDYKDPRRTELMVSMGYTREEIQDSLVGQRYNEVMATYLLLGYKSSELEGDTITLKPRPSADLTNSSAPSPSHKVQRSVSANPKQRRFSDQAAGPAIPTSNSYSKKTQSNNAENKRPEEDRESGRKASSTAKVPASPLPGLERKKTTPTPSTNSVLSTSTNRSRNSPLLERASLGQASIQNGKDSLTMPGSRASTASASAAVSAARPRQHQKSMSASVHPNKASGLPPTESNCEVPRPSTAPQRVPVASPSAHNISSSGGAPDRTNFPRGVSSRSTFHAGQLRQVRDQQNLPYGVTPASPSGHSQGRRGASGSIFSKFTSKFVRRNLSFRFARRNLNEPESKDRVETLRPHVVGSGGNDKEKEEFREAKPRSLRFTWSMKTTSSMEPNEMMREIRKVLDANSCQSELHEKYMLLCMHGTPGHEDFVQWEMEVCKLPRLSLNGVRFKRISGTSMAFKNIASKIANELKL
Cytochrome P450 2C19, sequence (P33261 whole entry): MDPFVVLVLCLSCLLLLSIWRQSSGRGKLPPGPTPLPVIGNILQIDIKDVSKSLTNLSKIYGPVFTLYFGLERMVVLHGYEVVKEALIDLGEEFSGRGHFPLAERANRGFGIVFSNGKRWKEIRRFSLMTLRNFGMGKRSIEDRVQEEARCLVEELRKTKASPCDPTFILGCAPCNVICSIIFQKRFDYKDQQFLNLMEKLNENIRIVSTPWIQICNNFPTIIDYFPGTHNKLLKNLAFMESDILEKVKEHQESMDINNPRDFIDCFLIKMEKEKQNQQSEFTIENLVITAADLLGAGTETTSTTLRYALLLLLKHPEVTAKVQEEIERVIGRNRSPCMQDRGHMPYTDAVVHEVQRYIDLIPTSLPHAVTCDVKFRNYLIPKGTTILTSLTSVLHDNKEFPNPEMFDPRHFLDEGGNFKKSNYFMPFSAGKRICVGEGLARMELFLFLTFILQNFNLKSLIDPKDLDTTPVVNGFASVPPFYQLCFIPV
Maternal embryonic leucine zipper kinase (Homo sapiens), sequence (Q14680 whole entry, looked up): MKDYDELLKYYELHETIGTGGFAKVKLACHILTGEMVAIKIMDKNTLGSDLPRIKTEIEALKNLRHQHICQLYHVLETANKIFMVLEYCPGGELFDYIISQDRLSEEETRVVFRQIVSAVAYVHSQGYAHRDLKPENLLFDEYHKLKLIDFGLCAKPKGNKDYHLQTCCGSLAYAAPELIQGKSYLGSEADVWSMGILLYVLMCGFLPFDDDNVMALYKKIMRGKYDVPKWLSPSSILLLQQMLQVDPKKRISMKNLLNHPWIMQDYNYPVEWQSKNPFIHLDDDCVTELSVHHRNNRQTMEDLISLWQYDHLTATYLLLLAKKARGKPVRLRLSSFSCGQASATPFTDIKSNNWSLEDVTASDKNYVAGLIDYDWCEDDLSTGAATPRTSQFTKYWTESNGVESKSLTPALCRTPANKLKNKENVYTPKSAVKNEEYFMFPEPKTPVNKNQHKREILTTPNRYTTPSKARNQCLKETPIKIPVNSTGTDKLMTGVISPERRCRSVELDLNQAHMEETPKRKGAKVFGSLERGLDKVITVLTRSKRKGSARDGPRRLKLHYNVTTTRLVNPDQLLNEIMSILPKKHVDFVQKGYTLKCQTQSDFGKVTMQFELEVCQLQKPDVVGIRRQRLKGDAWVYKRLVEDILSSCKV
AMPK alpha2/beta1/gamma1, sequence (P54646 whole entry): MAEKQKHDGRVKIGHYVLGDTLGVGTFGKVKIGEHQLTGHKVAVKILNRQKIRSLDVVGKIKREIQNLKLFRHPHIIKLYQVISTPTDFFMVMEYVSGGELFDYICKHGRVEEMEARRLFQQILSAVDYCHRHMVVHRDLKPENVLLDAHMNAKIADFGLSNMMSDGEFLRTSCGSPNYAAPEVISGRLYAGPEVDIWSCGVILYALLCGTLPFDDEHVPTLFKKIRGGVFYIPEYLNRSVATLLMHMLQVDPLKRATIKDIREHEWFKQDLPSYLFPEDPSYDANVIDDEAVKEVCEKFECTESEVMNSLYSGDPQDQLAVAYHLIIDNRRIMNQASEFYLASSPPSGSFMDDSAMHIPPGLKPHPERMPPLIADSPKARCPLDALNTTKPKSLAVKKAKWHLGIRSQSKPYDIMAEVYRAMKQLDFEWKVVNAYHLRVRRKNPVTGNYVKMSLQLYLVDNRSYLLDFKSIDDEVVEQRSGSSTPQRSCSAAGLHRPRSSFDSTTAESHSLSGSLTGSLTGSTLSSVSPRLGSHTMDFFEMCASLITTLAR
AMPK alpha2/beta1/gamma1, sequence (P54619 whole entry): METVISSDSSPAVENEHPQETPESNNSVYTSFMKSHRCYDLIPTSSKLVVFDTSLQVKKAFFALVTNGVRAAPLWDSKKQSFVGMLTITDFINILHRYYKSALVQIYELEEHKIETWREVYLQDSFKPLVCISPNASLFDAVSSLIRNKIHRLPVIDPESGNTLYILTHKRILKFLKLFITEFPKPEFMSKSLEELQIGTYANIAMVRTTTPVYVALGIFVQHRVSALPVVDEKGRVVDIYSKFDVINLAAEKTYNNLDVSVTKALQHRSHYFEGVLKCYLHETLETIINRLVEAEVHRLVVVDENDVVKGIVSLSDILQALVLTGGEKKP
AMPK alpha2/beta1/gamma1, sequence (Q9Y478 whole entry): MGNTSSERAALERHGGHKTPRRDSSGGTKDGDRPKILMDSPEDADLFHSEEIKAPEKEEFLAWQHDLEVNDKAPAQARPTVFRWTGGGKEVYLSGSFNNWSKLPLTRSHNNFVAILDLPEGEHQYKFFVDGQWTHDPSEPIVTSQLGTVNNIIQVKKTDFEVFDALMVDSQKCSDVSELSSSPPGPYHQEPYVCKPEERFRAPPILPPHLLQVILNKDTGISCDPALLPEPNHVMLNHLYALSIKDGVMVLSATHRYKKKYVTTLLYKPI
Cytochrome P450 2C9, sequence (P11712 whole entry): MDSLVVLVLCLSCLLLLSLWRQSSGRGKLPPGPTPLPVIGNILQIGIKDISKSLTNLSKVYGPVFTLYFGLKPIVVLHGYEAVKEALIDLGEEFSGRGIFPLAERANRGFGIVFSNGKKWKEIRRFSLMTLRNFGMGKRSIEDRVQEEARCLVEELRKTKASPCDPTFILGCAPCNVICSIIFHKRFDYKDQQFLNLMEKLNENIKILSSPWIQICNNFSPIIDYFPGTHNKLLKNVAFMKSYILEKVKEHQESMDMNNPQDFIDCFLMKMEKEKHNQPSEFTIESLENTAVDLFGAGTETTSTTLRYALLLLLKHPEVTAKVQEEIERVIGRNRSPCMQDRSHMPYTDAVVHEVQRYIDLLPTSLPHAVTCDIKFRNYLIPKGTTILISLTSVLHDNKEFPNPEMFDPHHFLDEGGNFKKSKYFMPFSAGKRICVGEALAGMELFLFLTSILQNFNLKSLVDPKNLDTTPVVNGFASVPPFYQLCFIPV

SMILES: O=C(O)c1cccc(CN2C(=O)/C(=C(\c3ccccc3)c3ccc(Cl)cc3)c3ccccc32)c1
- Activity (Mus musculus [1]): Active
- Activity (L6 [2]): Dose-dependent effect
- Activity [3]: inactive
- Activity (Mus musculus [4]): Active
- bioavailability [5]: 33.7%
- Activity (L6 [6]): inactive
- Activity (Mus musculus [7]): 0.52 mM
- Activity (Mus musculus [8]): 30%
- AUC(0-inf) [9]: 29500 ng·h/mL
- Activity (Mus musculus [10]): Active
- Activity (L6 [11]): Dose-dependent effect
- Activity (Mus musculus [12]): Active
- Activity [13]: inactive
- inhibition (INH) (Cytochrome P450 2C19): Not Active
- Activity (Mus musculus [14]): Active
- half-life [15]: 236 min
- pEC50 (AMPK alpha2/beta1/gamma1): 5.92
- Activity [16]: inactive
- AUC(0-inf) [17]: 17500 ng·h/mL
- Activity (L6 [18]): Dose-dependent effect
- pIC50 [19]: < 4.70
- Activity (Mus musculus [20]): Active
- Activity (Mus musculus [21]): Active
- inhibition (INH) (Cytochrome P450 2D6): Not Active
- Activity (Mus musculus [22]): 0.52 mM
- half-life [23]: 240 min
- Activity [24]: inactive
- Activity (Mus musculus [25]): Active
- Activity (Mus musculus [26]): 0.54 mM
- Drug metabolism [27]: Not Active
- inhibition (INH) (Cytochrome P450 2C9): Not Active
- AUC(0-t) at 24 h [28]: 28900 ng·h/mL

Source: ChEMBL document CHEMBL2384909, “Development of Novel Alkene Oxindole Derivatives As Orally Efficacious AMP-Activated Protein Kinase Activators” (ACS Med Chem Lett, 2013)
